Results on 2 compounds are retold here after ChEMBL document CHEMBL4706770, “SD-91 as A Potent and Selective STAT3 Degrader Capable of Achieving Complete and Long-Lasting Tumor Regression” (ACS Med Chem Lett, 2021).

For data set [1], the target named is T1, Signal transducer and activator of transcription 5A (Homo sapiens, UniProt P42229).
T1 sequence (P42229 whole entry): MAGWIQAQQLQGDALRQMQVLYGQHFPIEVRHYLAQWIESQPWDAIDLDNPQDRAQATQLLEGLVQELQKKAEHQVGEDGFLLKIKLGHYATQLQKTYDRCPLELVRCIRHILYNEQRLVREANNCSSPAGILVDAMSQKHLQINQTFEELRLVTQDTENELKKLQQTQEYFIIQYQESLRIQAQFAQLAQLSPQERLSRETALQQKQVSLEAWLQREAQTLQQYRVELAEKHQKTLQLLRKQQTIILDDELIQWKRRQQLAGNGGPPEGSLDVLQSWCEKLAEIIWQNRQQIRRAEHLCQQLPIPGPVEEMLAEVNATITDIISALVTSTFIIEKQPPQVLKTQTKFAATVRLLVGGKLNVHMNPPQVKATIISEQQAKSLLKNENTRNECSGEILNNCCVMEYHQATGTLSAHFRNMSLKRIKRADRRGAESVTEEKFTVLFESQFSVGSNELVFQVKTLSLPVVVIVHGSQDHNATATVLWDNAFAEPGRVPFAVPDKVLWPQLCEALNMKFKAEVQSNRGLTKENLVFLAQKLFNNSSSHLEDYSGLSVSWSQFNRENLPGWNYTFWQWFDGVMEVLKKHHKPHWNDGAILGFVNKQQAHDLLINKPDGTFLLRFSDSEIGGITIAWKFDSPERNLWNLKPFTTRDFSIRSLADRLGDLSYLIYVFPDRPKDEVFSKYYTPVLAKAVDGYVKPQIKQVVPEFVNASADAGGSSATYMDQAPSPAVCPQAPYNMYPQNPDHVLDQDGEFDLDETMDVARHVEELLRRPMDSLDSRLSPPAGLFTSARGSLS
As to the kind of experiment: Binding affinity to human recombinant STAT5A assessed as dissociation constant incubated for 15 mins by biolayer interferometry. Put shortly: (§1)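 Biolayer interferometry with recombinant human STAT1, STAT2, STAT3, STAT4, STAT5A, STAT5B or STAT6 proteins containing their SH2 domain. Compound run in 2× serial dilutions from 200 nM. Kd taken from steady-state fitting of equilibrium responses against concentration using a 1:1 binding model.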
On the technique in general: BLI is a label-free optical method that tracks binding on a fibre tip over time.

Data set [2] is described as follows: Toxicity in SCID mouse xenografted with human MOLM16 cells assessed as body weight loss at 25 to 50 mg/kg, iv for 65 days. The format is organism-based. As to conditions: in vivo, 1560 h, dose 25-50 mg/kg, time 65 day. Put shortly: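 SCID mice bearing MOLM-16 xenografts dosed intravenously at 25 or 50 mg/kg on a weekly schedule; vehicle 10% PEG400/90% PBS; body weight and tumor volume measured every 2 days; signs of toxicity monitored during and after treatment.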
For orientation: Xenograft models place foreign cells or tissue in a host animal.

In data set [3] the target is Signal transducer and activator of transcription 3 (Homo sapiens, UniProt P40763). Briefly: Induction of STAT3 degradation in human SUP-M2 cells incubated for 4 hrs by western blot analysis. The format is cell-based. The gist of the method:
(§2)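 Cells treated 4 h with compounds across 25 nM to 100 μM; STAT proteins detected by Western blot with GAPDH as loading control; STAT3 DC50 estimated by densitometry of STAT3 relative to GAPDH. Applies to MOLM-16 for all STATs, and to SU-DHL-1 and SUP-M2 for STAT3.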
In general terms: In western blotting, separated proteins are transferred to a membrane and probed.

Data set [4] deals with T2, Signal transducer and activator of transcription 4 (Homo sapiens, UniProt Q14765).
T2 sequence (Q14765 whole entry): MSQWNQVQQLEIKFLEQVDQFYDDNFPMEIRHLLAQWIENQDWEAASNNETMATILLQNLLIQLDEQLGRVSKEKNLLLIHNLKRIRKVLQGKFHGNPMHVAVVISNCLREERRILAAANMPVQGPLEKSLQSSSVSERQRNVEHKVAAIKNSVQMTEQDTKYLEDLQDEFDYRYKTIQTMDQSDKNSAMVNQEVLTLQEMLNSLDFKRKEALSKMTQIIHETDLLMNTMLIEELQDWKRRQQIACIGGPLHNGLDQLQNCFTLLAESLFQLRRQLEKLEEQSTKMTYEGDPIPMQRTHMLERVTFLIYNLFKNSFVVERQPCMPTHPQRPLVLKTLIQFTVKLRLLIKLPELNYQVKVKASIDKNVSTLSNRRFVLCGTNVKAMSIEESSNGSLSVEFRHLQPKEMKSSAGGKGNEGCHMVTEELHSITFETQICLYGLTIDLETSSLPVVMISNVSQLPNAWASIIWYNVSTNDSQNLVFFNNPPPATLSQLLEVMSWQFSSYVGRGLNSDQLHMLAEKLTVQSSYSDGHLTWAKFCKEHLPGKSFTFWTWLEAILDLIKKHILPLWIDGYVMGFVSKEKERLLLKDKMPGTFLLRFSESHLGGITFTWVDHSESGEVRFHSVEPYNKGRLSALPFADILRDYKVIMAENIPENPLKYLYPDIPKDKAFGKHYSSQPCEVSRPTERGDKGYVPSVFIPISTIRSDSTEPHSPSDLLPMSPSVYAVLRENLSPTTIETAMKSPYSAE
Briefly: Binding affinity to human recombinant STAT4 assessed as dissociation constant incubated for 15 mins by biolayer interferometry. The gist of the method: as §1

The target in data set [5] is T3, Protein cereblon/Signal transducer and activator of transcription 3 (Homo sapiens, UniProt P40763+Q96SW2). As to the kind of experiment: Protac activity at CRBN/STAT3 in human SUP-M2 cells assessed as degradation of STAT3 incubated for 4 hrs by western blot analysis. The format is cell-based. The gist of the method:
as §2

The target of data set [6] is T4, Protein cereblon/Signal transducer and activator of transcription 5A (Homo sapiens) (UniProt P42229+Q96SW2). Briefly: Protac activity at CRBN/STAT5 in human MOLM16 cells assessed as STAT5 degradation at 0.25 to 100 uM incubated for 4 hrs by Western blot analysis. To be noted: dose 0.25-100 µM. The format is cell-based. Put shortly: as §2
T4 sequence (Q96SW2 whole entry, looked up, one chain of several): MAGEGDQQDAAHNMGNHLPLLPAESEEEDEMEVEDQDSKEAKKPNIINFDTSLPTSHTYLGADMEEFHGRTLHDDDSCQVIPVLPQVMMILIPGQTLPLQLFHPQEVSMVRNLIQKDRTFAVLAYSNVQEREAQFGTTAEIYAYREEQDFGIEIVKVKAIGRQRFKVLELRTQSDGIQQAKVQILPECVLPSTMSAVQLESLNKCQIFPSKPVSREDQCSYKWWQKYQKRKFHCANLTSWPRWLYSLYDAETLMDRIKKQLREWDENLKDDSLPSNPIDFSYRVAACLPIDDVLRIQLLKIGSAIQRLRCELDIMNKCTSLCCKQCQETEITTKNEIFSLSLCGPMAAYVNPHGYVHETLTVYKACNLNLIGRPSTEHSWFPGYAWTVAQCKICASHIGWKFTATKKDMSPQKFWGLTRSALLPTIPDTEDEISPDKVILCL
In data set [7] the target is T4, Protein cereblon/Signal transducer and activator of transcription 5A (Homo sapiens). Briefly: Protac activity at CRBN/STAT5 in human SUP-M2 cells assessed as STAT5 degradation at 0.25 to 100 uM incubated for 4 hrs by Western blot analysis. The format is cell-based. As to conditions: SUPM2, dose 0.25-100 µM.
In data set [8] the target is T5, Protein cereblon/Signal transducer and activator of transcription 6 (Homo sapiens) (UniProt P42226+Q96SW2). As to the kind of experiment: Protac activity at CRBN/STAT6 in human MOLM16 cells assessed as STAT6 degradation at 0.25 to 100 uM incubated for 4 hrs by Western blot analysis. The format is cell-based. To be noted: dose 0.25-100 µM. The gist of the method: as §2
T5 sequence (P42226 2-847 limits assumed): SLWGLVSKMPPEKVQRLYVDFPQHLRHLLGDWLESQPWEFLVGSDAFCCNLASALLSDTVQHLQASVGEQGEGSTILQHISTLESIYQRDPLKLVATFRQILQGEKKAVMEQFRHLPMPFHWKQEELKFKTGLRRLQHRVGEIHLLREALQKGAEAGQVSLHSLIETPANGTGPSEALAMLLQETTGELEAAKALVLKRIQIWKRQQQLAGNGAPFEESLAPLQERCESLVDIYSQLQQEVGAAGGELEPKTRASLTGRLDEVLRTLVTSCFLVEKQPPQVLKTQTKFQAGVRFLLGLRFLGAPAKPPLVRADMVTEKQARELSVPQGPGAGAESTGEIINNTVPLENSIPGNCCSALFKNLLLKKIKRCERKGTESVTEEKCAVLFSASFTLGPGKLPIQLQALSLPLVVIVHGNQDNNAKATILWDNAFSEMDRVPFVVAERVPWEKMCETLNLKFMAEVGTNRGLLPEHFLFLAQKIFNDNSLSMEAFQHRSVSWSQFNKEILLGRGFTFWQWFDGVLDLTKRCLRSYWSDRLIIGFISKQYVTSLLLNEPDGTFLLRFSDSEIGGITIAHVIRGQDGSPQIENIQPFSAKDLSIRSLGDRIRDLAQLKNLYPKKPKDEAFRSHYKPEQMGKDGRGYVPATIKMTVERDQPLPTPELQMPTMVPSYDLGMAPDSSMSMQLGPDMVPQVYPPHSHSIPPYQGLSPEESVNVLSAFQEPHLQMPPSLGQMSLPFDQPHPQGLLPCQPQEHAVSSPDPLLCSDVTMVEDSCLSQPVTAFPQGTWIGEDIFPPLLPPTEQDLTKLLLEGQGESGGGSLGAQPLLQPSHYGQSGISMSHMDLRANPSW
T5 sequence (Q96SW2 whole entry partner): as the sequence (Q96SW2 whole entry, looked up, one chain of several) above

Data set [9] in a line: Drug metabolism in complete cell culture medium assessed as (2-(((5S,8S,10aR)-8-(((S)-5-amino-1-(benzhydrylamino)-1,5-dioxopentan-2-yl)carbamoyl)-3-(8-(2-(2,6-dioxopiperidin-3-yl)-1-oxoisoindolin-4-yl)oct-7-ynoyl)-6-oxodecahydropyrrolo[1,2-a][1,5]diazocin-5-yl)carbamoyl)-1H-indole-5-carbonyl)phosphonic acid after 24 hrs by LC/MS/MS analysis. The gist of the method:
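Parent compound incubated in the cell culture medium used for the cellular assays, with or without cells, at 37 °C. Percentages of the hydrolysis product and the glutarimide ring-opened product measured at time points up to 96 h.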

For data set [10], the target named is T5, Protein cereblon/Signal transducer and activator of transcription 6 (Homo sapiens). As to the kind of experiment: Protac activity at CRBN/STAT6 in human SUP-M2 cells assessed as STAT6 degradation at 0.25 to 100 uM incubated for 4 hrs by Western blot analysis. The format is cell-based. To be noted: SUPM2, dose 0.25-100 µM.
Data set [11] concerns the target T3, Protein cereblon/Signal transducer and activator of transcription 3. As to the kind of experiment: Protac activity at CRBN/STAT3 in human SU-DHL-1 cells assessed as degradation of STAT3 incubated for 4 hrs by western blot analysis. The format is cell-based. The gist of the method: as §2

Calls of active or inactive are those of the source. The rule behind the calls is not given here.

As a reminder, the Kd is the equilibrium constant for the complex coming apart. The term DC50 denotes the midpoint of the concentration-degradation curve.

T3 sequence (P40763 whole entry): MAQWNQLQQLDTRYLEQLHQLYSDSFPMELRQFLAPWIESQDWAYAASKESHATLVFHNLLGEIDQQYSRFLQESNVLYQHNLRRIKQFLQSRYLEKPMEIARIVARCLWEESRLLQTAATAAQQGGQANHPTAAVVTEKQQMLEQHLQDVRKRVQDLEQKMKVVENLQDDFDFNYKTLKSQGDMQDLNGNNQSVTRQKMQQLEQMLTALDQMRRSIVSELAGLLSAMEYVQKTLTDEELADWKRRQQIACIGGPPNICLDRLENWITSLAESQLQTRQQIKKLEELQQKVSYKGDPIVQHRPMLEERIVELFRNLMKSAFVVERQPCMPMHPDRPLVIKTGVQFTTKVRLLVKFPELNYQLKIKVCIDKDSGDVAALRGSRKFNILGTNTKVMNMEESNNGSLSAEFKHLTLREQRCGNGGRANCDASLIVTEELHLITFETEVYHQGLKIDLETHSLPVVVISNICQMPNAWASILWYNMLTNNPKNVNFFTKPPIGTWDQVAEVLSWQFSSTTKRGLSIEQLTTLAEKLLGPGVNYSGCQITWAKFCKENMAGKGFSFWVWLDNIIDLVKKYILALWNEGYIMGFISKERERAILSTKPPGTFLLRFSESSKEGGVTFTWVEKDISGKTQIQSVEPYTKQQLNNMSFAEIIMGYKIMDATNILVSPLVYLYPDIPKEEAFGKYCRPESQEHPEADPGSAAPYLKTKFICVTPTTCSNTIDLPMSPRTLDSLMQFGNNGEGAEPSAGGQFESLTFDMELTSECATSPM
T3 sequence (Q96SW2 whole entry): as the sequence (Q96SW2 whole entry, looked up, one chain of several) above
Chain of Signal transducer and activator of transcription 3 (P40763 whole entry): as the sequence (P40763 whole entry) above

As to `NC(=O)CC[C@H](NC(=O)[C@@H]1CC[C@@H]2CCN(C(=O)CCCCCC#Cc3cccc4c3CN(C3CCC(=O)NC3=O)C4=O)C[C@H](NC(=O)c3cc4cc(C(=O)P(=O)(O)O)ccc4[nH]3)C(=O)N21)C(=O)NC(c1ccccc1)c1ccccc1` (stereo partly specified), the dissociation constant (Kd) in [1] and in data set [4] was greater than 10 nM throughout. Moreover, the Activity entry in data set [2] is “Non-Toxic”. Further, the 50% degradation concentration (DC50) in data set [3] worked out at 1200 nM.

`NC(=O)CC[C@H](NC(=O)[C@@H]1CC[C@@H]2CCN(C(=O)CCCCCC#Cc3cccc4c3CN(C3CCC(=O)NC3=O)C4=O)C[C@H](NC(=O)c3cc4cc(C(F)(F)P(=O)(O)O)ccc4[nH]3)C(=O)N21)C(=O)NC(c1ccccc1)c1ccccc1` (stereo partly specified): the DC50 in [5] stood at 2500 nM; in data set [11], 61 nM. Further, the outcome in data set [6], in data set [7], in [8] and in data set [10] was inactive. Besides, in data set [9], the Drug metabolism stood at 90%.
